Test results reported in ChEMBL document CHEMBL1137328, “5-pyrrolidinylsulfonyl isatins as a potential tool for the molecular imaging of caspases in apoptosis” (J Med Chem, 2006).
Active and inactive are the calls of the source. The rule behind the calls is not given here.

Columns and labels:
Caspase-7 = target: T1, Caspase-7 (Homo sapiens, UniProt P55210); experiment: Inhibition of caspase 7
T1 sequence (P55210 whole entry): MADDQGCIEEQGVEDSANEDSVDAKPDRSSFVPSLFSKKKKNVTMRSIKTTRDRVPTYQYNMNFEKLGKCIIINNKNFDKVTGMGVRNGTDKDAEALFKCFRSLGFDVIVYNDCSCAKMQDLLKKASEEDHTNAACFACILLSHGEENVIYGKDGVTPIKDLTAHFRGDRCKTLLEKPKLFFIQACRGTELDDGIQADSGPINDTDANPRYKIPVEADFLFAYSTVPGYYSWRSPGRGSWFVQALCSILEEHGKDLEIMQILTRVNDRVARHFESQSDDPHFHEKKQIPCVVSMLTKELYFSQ
How it was run: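 Inhibitor in DMSO (final 5 pM–500 µM, single doses) preincubated 10 min, then Ac-DEVD-AMC (final 10 µM) reacted 10 min. Cleaved AMC quantified by fluorescence; IC50 by nonlinear regression.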

Caspase-8 = Caspase-8 (Homo sapiens, UniProt Q14790); experiment: Inhibition of caspase 8
How it was run: (§1)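 Recombinant human caspase-1, -6 or -8 at 0.5 units per assay, preincubated 10 min at 37 °C with compound in DMSO at single doses from 5 pM to 500 µM. Fluorogenic AMC substrate then added at 10 µM final (caspase-1 Ac-YVAD-AMC, caspase-6 Ac-VEID-AMC, caspase-8 Ac-IETD-AMC) for a further 10 min. Read-out was AMC fluorescence. IC50 taken by nonlinear regression.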

Caspase-3 [1] = target: T2, Caspase-3 (Homo sapiens, UniProt P42574); experiment: Binding affinity to human caspase 3
T2 sequence (P42574 whole entry): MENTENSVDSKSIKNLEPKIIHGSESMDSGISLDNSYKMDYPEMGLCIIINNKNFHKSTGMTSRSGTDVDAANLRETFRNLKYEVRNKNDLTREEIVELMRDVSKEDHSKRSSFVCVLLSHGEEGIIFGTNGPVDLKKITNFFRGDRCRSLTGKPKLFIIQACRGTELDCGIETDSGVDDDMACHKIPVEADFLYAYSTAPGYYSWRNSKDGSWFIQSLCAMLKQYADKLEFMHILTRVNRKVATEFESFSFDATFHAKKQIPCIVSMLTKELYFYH
How it was run: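 Recombinant full-length human caspase-3 (1 unit/assay, 0.5 pM) preincubated 10 min at 37 °C with isatin in DMSO (single doses, 5 pM–500 µM) in 25 mM HEPES pH 7.5, 0.1% CHAPS, 50 mM KCl, 5 mM β-mercaptoethanol. Ac-DEVD-AMC (10 µM final) then added for 10 min. IC50 by nonlinear regression, converted to Ki = IC50/(1+[S]/KM). Mean of three assays.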

Caspase-1 = target: T3, Caspase-1 (Homo sapiens, UniProt P29466); experiment: Inhibition of caspase 1; how it was run: as §1
T3 sequence (P29466 whole entry): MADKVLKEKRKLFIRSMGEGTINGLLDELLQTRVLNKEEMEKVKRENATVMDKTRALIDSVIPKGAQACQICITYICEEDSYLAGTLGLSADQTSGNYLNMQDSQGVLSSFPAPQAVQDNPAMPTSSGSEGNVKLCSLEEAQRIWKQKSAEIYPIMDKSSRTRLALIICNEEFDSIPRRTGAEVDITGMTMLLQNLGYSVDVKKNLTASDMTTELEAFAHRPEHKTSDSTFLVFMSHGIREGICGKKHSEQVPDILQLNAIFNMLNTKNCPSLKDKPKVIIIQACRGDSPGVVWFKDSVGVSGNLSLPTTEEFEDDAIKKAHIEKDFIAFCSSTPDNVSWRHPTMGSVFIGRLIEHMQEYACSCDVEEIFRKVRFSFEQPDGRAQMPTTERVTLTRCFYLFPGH

Caspase-3 [2] = target: T2, Caspase-3; experiment: Inhibition of caspase 3
How it was run: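 Recombinant human caspases (0.5 units/assay) preincubated 10 min at 37 °C with isatin in DMSO (single doses, 5 pM–500 µM). The buffer for all was 0.1% CHAPS, 100 mM NaCl, 2 mM EDTA, 10% sucrose, with 20 mM HEPES pH 7.4. Caspase-1 used 100 mM HEPES and β-mercaptoethanol, and caspase-7 used β-mercaptoethanol. AMC substrates at 10 µM for 10 min: YVAD (caspase-1), DEVD (caspase-3/-7), VEID (caspase-6), IETD (caspase-8). IC50 by nonlinear regression.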

Caspase-6 = target: T4, Caspase-6 (Homo sapiens, UniProt P55212); experiment: Inhibition of caspase 6; how it was run: as §1
T4 sequence (P55212 whole entry): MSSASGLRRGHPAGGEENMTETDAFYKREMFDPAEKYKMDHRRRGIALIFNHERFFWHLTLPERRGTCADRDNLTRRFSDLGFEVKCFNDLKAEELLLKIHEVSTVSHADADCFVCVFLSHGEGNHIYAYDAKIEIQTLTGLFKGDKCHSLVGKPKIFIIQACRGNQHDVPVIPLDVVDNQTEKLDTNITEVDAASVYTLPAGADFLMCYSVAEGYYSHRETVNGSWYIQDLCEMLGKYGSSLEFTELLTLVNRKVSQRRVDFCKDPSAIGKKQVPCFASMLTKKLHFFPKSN

HUVEC [3] = experiment: Inhibition of caspase 3 processing in apoptotic HUVEC at 10 uM; format: functional, cell-based; conditions: Homo sapiens
How it was run: (§2)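 HUVEC grown on gelatin-coated dishes in RPMI-1640 with 15% calf serum, heparin and pituitary extract. Cells were preincubated 30 min with compound. Apoptosis was then induced by growth-factor withdrawal (RPMI-1640 alone), with compound present, for 8 h at 37 °C. Lysates (30 µg) were run on 15% SDS-PAGE Western blots for processed caspase-3 (p17/p12), caspase-8, caspase-9, cleaved PARP ([…]) and lamin A/C. Z-VAD-fmk served as full-inhibition control and β-actin as loading control.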

HUVEC [4] = experiment: Inhibition of caspase 8 processing in apoptotic HUVEC at 50 uM; format: functional, cell-based; conditions: Homo sapiens; how it was run: as §2
HUVEC [5] = experiment: Inhibition of caspase 8 processing in apoptotic HUVEC at 100 uM; format: functional, cell-based; conditions: Homo sapiens; how it was run: as §2
HUVEC [6] = experiment: Inhibition of caspase 9 processing in apoptotic HUVEC at 50 uM; format: functional, cell-based; conditions: Homo sapiens; how it was run: as §2
HUVEC [7] = experiment: Inhibition of caspase 9 processing in apoptotic HUVEC at 100 uM; format: functional, cell-based; conditions: Homo sapiens; how it was run: as §2
HUVEC [8] = experiment: Inhibition of PARP cleavage in apoptotic HUVEC at 50 uM; format: functional, cell-based; conditions: Homo sapiens; how it was run: as §2
HUVEC [9] = experiment: Inhibition of lamin A/C cleavage in apoptotic HUVEC at 50 uM; format: functional, cell-based; conditions: Homo sapiens; how it was run: as §2
Caspase-3 [10] = target: T2, Caspase-3; experiment: Inhibition of caspase 3 in neutrophils
HUVEC [11] = experiment: Inhibition of PARP cleavage in apoptotic HUVEC at 100 uM; format: functional, cell-based; conditions: Homo sapiens; how it was run: as §2
HUVEC [12] = experiment: Inhibition of lamin A/C cleavage in apoptotic HUVEC at 100 uM; format: functional, cell-based; conditions: Homo sapiens; how it was run: as §2

Caspase-8, sequence (Q14790 217-374 limits assumed): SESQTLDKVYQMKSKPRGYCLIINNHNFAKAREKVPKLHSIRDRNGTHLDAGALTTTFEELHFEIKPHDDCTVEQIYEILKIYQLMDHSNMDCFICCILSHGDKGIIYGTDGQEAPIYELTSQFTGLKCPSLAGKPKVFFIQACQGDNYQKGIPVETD
Caspase-8, sequence (Q14790 385-479 limits assumed): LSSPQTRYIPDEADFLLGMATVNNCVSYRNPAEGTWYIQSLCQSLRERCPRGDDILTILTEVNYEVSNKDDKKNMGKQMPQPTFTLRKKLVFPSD

SMILES	IC50 (Caspase-7) [nM]	IC50 (Caspase-8) [nM]	Ki (Caspase-3 [1]) [nM]	IC50 (Caspase-1) [nM]	IC50 (Caspase-3 [2]) [nM]	IC50 (Caspase-6) [nM]	Activity (HUVEC [3])	Activity (HUVEC [4])	Activity (HUVEC [5])	Activity (HUVEC [6])	Activity (HUVEC [7])	IC50 (Caspase-3 [10]) [nM]	Activity (HUVEC [8])	Activity (HUVEC [9])	Activity (HUVEC [11])	Activity (HUVEC [12])
CC(C)(C)[Si](C)(C)Oc1ccc(CN2C(=O)C(=O)c3cc(S(=O)(=O)N4CCC[C@H]4COc4ccccc4)ccc32)cc1	366	> 500000	9.8	> 500000	20	> 500000										
COC[C@@H]1CCCN1S(=O)(=O)c1ccc2c(c1)C(=O)C(=O)N2Cc1ccc(OCCBr)cc1	25.7	> 500000	8	> 15000	16.3	> 500000										
O=C1C(=O)N(Cc2ccc(O)cc2)c2ccc(S(=O)(=O)N3CCC[C@H]3COc3ccccc3)cc21	52.7	> 500000	4	> 25000	8.2	> 500000										
Cc1ccc(S(=O)(=O)OCCOc2ccc(CN3C(=O)C(=O)c4cc(S(=O)(=O)N5CCC[C@H]5COc5ccccc5)ccc43)cc2)cc1	50.9	> 500000	8.6	> 500000	17.5	> 500000										
CN1C(=O)C(=O)c2cc(S(=O)(=O)N3CCC[C@H]3COc3ccccc3)ccc21	190	> 500000	56.1	> 500000	114	> 500000						10000				
COC[C@@H]1CCCN1S(=O)(=O)c1ccc2c(c1)C(=O)C(=O)N2Cc1ccc(OCCOS(=O)(=O)c2ccc(C)cc2)cc1	13.8	> 500000	0.8	> 500000	1.7	> 500000										
COC[C@@H]1CCCN1S(=O)(=O)c1ccc2c(c1)C(=O)C(=O)N2C	304	> 500000	1.2	> 25000	2.4	> 500000	Active	Active	Active	Active	Active		Active	Active		
COC[C@@H]1CCCN1S(=O)(=O)c1ccc2c(c1)C(=O)C(=O)N2Cc1ccc(O[Si](C)(C)C(C)(C)C)cc1	69.8	> 500000	1.9	> 7000	3.8	> 500000										
COC[C@@H]1CCCN1S(=O)(=O)c1ccc2c(c1)C(=O)C(=O)N2	1290	> 500000	41.8	> 15000	84.9	> 500000										
O=C1Nc2ccc(S(=O)(=O)N3CCC[C@H]3COc3ccccc3)cc2C1=O	294	> 500000	8.3	> 10000	16.9	> 500000										
O=C1C(=O)N(Cc2ccc(OCCF)cc2)c2ccc(S(=O)(=O)N3CCC[C@H]3COc3ccccc3)cc21		> 500000	0.2	> 500000	0.3	> 500000										
COc1ccc(CN2C(=O)C(=O)c3cc(S(=O)(=O)N4CCC[C@H]4COc4ccccc4)ccc32)cc1	31.2	> 500000	4.8	> 500000	9.7	> 500000										

More lines, main results first:

IC50 (Caspase-7) [nM]	IC50 (Caspase-8) [nM]	Ki (Caspase-3 [1]) [nM]	IC50 (Caspase-1) [nM]	IC50 (Caspase-3 [2]) [nM]	IC50 (Caspase-6) [nM]	Activity (HUVEC [3])	Activity (HUVEC [4])	Activity (HUVEC [5])	Activity (HUVEC [6])	Activity (HUVEC [7])	IC50 (Caspase-3 [10]) [nM]	SMILES	Activity (HUVEC [8])	Activity (HUVEC [9])	Activity (HUVEC [11])	Activity (HUVEC [12])
42	> 500000	12.6	> 500000	25.6	> 500000							O=C1C(=O)N(Cc2ccc(OCCBr)cc2)c2ccc(S(=O)(=O)N3CCC[C@H]3COc3ccccc3)cc21				
1.8	> 500000	5.9	> 10000	12	> 500000	Active						COC[C@@H]1CCCN1S(=O)(=O)c1ccc2c(c1)C(=O)C(=O)N2Cc1ccc(I)cc1				
4	> 500000		> 10000	18.4	> 500000	Active	Active	Active	Active	Active		COC[C@@H]1CCCN1S(=O)(=O)c1ccc2c(c1)C(=O)C(=O)N2Cc1ccc(OC)cc1	Active	Active		
32.3	> 500000	23.5	> 60000	47.8	> 500000							COC[C@@H]1CCCN1S(=O)(=O)c1ccc2c(c1)C(=O)C(=O)N2Cc1ccc(O)cc1				
18.6	> 500000		> 500000		> 500000							O=C1C(=O)N(Cc2ccc(I)cc2)c2ccc(S(=O)(=O)N3CCC[C@H]3COc3ccccc3)cc21				
93.3	> 25000	17.9	> 25000	36.4	> 25000	Active	Active	Active	Active	Active		COC[C@@H]1CCCN1S(=O)(=O)c1ccc2c(c1)C(=O)C(=O)N2Cc1ccc(OCCF)cc1			Active	Active
